Assays:
[1] = target: T1, Serine/threonine-protein kinase TNNI3K (Homo sapiens) (UniProt Q59H18); experiment: Inhibition of TNNI3K (unknown origin) assessed as residual activity at 1 uM using biotinylated CTnI as substrate by HTRF analysis relative to control
T1 sequence (whole entry): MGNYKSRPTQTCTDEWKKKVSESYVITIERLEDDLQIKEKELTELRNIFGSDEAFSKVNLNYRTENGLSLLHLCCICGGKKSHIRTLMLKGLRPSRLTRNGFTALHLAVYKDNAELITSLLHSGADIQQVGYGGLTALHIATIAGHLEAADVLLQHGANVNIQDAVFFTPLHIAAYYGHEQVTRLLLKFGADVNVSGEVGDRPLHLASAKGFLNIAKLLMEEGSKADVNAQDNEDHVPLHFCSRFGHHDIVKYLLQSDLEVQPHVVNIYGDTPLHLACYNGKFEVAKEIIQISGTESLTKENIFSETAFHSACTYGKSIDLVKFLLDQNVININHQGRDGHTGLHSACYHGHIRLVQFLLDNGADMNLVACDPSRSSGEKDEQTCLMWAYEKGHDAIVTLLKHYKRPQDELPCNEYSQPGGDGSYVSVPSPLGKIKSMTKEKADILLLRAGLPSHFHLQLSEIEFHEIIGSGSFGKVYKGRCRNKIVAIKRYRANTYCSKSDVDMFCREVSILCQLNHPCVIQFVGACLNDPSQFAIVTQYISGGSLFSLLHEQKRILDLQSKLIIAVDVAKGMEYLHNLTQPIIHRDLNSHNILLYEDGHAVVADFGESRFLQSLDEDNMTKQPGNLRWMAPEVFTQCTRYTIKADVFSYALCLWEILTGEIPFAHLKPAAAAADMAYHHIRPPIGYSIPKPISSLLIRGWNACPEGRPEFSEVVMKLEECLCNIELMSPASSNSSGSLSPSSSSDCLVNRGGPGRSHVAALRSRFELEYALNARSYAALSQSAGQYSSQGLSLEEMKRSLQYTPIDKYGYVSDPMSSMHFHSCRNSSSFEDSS
In short: (§1)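 TNNI3K was assayed by HTRF using a GST-tagged TNNI3K kinase domain and a biotinylated cardiac troponin I substrate peptide, followed by the two HTRF detection reagents. Compounds were screened at 1.0 µM, then IC50s were determined.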

[2] = target: Epidermal growth factor receptor (Homo sapiens) (UniProt P00533); experiment: Inhibition of recombinant human EGFR (696 to end residues) assessed as residual activity at 1 uM using poly(Glu, Tyr) 4:1 as substrate incubated for 40 mins by [gamma-33P]-ATP scintillation counting based radiometry assay relative to control
[3] = target: Receptor tyrosine-protein kinase erbB-2 (Homo sapiens) (UniProt P04626); experiment: Inhibition of recombinant human HER2 (676 to end residues) assessed as residual activity at 1 uM using poly(Glu, Tyr) 4:1 as substrate incubated for 40 mins by [gamma-33P]-ATP scintillation counting based radiometry assay relative to control
[4] = target: Vascular endothelial growth factor receptor 1 (Homo sapiens) (UniProt P17948); experiment: Inhibition of recombinant human FLT1 (783 to end residues) assessed as residual activity at 1 uM using KKKSPGEYVNIEFG as substrate incubated for 40 mins by [gamma-33P]-ATP scintillation counting based radiometry assay relative to control
[5] = target: Vascular endothelial growth factor receptor 2 (Homo sapiens) (UniProt P35968); experiment: Inhibition of recombinant human KDR (790 to end residues) assessed as residual activity at 1 uM using myelin basic protein as substrate incubated for 40 mins by [gamma-33P]-ATP scintillation counting based radiometry assay relative to control
[6] = target: T2, Serine/threonine-protein kinase TNNI3K (Homo sapiens, UniProt Q59H18); experiment: Inhibition of TNNI3K (unknown origin) using biotinylated CTnI as substrate by HTRF analysis; in short: as §1
T2 sequence (Q59H18 whole entry): T1 sequence (whole entry)

H9c2 [7] = experiment: Cytoprotective activity against OGD-induced cell death in rat H9c2 cells assessed as cell viability at 1 uM incubated for 24 hrs by MTT assay (reference value: 42.08 to 49.11 %); type: functional; settings: read-out: Activity
H9c2 [8] = experiment: Cytoprotective activity against OGD-induced cell death in rat H9c2 cells assessed as cell viability at 10 uM incubated for 24 hrs by MTT assay (reference value: 42.08 to 49.11 %); type: functional; settings: read-out: Activity

Vascular endothelial growth factor receptor 2 (Homo sapiens), sequence (P35968 whole entry): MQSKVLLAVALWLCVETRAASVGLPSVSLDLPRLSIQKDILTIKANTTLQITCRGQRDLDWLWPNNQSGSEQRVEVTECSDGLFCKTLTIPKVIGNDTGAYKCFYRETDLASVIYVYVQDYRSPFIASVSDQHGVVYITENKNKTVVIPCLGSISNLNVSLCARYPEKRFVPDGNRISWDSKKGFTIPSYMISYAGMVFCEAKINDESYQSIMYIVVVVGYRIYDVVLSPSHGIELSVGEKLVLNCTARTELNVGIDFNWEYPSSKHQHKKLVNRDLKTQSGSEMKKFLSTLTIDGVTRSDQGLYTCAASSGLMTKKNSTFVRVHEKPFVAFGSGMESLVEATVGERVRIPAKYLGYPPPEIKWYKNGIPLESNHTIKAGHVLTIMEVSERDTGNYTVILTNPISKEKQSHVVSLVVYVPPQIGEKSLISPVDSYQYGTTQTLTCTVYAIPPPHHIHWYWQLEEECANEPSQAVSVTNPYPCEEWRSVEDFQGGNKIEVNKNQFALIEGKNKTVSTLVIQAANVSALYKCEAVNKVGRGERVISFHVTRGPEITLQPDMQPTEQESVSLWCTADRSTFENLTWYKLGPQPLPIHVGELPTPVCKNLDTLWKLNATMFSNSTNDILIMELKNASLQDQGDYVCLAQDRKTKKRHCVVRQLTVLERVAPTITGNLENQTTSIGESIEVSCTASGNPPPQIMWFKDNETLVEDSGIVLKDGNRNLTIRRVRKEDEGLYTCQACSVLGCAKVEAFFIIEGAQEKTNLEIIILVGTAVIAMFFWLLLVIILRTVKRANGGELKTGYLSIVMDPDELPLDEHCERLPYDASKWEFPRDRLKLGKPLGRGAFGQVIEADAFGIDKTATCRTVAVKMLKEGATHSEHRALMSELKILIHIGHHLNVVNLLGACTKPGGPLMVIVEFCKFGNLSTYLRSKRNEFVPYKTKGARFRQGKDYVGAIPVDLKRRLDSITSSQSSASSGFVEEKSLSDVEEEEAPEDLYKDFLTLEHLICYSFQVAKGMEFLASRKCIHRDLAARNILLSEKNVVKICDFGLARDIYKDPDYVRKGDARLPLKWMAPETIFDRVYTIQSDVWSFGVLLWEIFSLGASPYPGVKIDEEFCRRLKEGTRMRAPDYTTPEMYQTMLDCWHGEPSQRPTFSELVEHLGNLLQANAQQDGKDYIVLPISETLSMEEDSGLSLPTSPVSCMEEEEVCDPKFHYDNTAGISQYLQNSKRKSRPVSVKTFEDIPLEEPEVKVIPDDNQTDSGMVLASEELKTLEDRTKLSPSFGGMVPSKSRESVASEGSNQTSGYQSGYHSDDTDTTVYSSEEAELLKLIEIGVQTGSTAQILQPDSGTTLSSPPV
Vascular endothelial growth factor receptor 1 (Homo sapiens), sequence (P17948 whole entry): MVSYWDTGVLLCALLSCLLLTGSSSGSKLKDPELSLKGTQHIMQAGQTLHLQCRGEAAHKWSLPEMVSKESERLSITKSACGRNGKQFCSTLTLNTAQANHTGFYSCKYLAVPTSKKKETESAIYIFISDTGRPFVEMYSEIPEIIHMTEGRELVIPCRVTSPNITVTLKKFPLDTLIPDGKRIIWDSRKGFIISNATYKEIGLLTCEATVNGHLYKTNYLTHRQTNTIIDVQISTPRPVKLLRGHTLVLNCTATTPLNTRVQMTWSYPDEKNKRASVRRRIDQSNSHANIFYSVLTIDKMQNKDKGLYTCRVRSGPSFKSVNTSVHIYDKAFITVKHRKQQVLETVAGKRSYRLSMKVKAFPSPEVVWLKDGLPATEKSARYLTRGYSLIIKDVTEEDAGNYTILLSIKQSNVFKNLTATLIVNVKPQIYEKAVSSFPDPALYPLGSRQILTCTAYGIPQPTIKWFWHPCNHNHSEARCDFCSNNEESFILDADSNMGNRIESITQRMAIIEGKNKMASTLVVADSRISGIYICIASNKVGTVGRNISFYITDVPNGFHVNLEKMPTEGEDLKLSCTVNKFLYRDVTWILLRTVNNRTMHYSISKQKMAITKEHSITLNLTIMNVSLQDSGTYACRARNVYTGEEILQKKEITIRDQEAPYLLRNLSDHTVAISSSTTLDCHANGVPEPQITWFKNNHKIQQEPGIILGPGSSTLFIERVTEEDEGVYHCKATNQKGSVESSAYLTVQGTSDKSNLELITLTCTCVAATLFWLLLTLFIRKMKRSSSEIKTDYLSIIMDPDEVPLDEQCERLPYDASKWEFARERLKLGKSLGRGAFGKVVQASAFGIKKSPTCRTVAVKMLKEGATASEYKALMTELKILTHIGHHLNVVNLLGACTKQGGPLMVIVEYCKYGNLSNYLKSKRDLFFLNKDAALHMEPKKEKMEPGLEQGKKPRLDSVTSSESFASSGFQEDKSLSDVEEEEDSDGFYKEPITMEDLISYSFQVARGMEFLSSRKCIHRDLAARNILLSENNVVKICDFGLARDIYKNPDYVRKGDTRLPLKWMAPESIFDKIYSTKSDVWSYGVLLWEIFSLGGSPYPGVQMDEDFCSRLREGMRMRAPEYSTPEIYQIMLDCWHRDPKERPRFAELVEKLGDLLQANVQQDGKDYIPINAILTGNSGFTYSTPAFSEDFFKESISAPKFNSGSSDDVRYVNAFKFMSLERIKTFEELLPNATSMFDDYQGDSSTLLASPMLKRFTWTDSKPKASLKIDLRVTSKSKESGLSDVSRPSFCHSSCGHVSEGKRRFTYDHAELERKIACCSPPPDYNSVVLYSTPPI
Epidermal growth factor receptor (Homo sapiens), sequence (P00533 whole entry): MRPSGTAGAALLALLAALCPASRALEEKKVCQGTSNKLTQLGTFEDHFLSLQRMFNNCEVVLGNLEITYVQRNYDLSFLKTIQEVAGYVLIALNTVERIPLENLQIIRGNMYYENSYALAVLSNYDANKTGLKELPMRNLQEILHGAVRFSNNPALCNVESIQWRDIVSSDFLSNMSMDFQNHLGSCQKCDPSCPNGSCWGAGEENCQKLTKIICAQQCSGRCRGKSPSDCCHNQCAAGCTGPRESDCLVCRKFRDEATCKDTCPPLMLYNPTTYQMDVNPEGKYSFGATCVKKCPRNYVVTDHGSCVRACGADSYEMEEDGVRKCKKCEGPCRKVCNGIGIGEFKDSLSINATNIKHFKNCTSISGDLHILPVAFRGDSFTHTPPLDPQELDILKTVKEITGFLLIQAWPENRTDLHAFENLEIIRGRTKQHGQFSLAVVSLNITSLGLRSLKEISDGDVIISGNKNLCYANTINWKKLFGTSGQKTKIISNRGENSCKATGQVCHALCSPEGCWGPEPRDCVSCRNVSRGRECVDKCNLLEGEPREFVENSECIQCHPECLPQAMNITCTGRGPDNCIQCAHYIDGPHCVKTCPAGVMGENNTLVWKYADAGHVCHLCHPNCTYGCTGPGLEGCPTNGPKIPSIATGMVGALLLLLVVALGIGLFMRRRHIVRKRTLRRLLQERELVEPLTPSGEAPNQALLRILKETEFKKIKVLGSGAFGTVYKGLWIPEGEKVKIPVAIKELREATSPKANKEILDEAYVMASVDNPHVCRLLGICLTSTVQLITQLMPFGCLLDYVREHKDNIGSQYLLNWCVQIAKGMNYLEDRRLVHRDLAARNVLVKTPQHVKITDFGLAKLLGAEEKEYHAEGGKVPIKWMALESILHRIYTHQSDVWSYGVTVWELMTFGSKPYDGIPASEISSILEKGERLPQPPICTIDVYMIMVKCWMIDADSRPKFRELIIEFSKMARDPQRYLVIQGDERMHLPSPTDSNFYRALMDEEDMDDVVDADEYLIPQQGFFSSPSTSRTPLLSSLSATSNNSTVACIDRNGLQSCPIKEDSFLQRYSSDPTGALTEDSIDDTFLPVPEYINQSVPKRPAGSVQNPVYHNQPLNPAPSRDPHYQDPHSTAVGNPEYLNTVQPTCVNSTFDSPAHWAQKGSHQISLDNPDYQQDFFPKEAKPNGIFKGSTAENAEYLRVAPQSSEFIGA

Row | Compound | Activity [1] | Activity [2] | Activity [3] | Activity [4] | Activity [5] | IC50 [6] | viability at 1 µM (H9c2 [7]) | viability at 10 µM (H9c2 [8])
1 | CN(C)c1ccc(Nc2ncnc3sc4c(c23)CCN(C(=O)c2ccncc2)C4)cc1NC(=O)c1cccs1 | 36% | 85% | 110% | 85% | 82% | – | – | –
2 | CN(C)c1ccc(Nc2ncnc3sc4c(c23)CCN(C(=O)c2ncccn2)C4)cc1NC(=O)c1ccco1 | 54% | 82% | 98% | 101% | 81% | – | – | –
3 | CN(C)c1ccc(Nc2ncnc3sc4c(c23)CCNC4)cc1NC(=O)c1cccnc1 | 45% | 108% | 107% | 104% | 90% | – | – | –
4 | CN1CCc2c(sc3ncnc(Nc4ccc(N(C)C)c(NC(=O)c5cccnc5)c4)c23)C1 | 47% | 105% | 93% | 103% | 94% | – | – | –
5 | CN(C)c1ccc(Nc2ncnc3sc4c(c23)CCN(C(=O)c2cnccn2)C4)cc1NC(=O)c1cccs1 | 44% | 80% | 113% | 98% | 80% | – | – | –
6 | CN(C)c1ccc(Nc2ncnc3sc4c(c23)CCN(C(=O)c2ccccn2)C4)cc1NC(=O)c1cccs1 | 40% | 99% | 99% | 87% | 73% | – | – | –
7 | CN(C)c1ccc(Nc2ncnc3sc4c(c23)CCNC4)cc1NC(=O)c1ccccn1 | 42% | 103% | 98% | 96% | 95% | – | – | –
8 | CN1CCN(CCCN2CCc3c(sc4ncnc(Nc5ccc(N(C)C)c(NC(=O)c6cccs6)c5)c34)C2)CC1 | 38% | 86% | 103% | 98% | 93% | 330 nM | 69.1% | 81.8%
9 | CCC(=O)Nc1cc(Nc2ncnc3sc4c(c23)CCN(C)C4)ccc1N(C)C | 49% | 99% | 109% | 95% | 82% | – | – | –
10 | CCC(=O)Nc1cc(Nc2ncnc3sc4c(c23)CCN(C(=O)c2ccc(C(F)(F)F)cc2)C4)ccc1N(C)C | 41% | 107% | 103% | 109% | 95% | – | – | –
11 | CN(C)c1ccc(Nc2ncnc3sc4c(c23)CCN(C(=O)c2ccncc2)C4)cc1NC(=O)c1ccco1 | 35% | 107% | 116% | 109% | 92% | 980 nM | 49.1% | 70.7%
12 | CN(C)c1ccc(Nc2ncnc3sc4c(c23)CCN(C(=O)c2cccnc2)C4)cc1NC(=O)c1ccco1 | 41% | 110% | 101% | 89% | 93% | – | – | –
13 | CN1CCN(CCCN2CCc3c(sc4ncnc(Nc5ccc(N(C)C)c(NC(=O)c6ccco6)c5)c34)C2)CC1 | 33% | 90% | 107% | 100% | 88% | 640 nM | 61.1% | 79.9%
14 | CN1CCc2c(sc3ncnc(Nc4ccc(N(C)C)c(NC(=O)c5ccco5)c4)c23)C1 | 37% | 93% | 95% | 105% | 89% | 560 nM | 59.6% | 85.6%
15 | CN1CCc2c(sc3ncnc(Nc4ccc(N(C)C)c(NC(=O)c5cccs5)c4)c23)C1 | 40% | 104% | 103% | 108% | 89% | – | – | –
16 | CN(C)c1ccc(Nc2ncnc3sc4c(c23)CCN(C(=O)c2ccccn2)C4)cc1NC(=O)c1ccco1 | 39% | 104% | 89% | 86% | 77% | 820 nM | 54.3% | 70.9%
17 | Cc1ccc(C(=O)Nc2cc(Nc3ncnc4sc5c(c34)CCNC5)ccc2N(C)C)cc1 | 78% | 108% | 92% | 96% | 95% | – | – | –
18 | CCC(=O)Nc1cc(Nc2ncnc3sc4c(c23)CCNC4)ccc1N(C)C | 46% | 97% | 102% | 107% | 92% | – | – | –
19 | CCC(=O)Nc1cc(Nc2ncnc3sc4c(c23)CCN(CC)C4)ccc1N(C)C | 53% | 93% | 90% | 109% | 80% | – | – | –
20 | CN(C)c1ccc(Nc2ncnc3sc4c(c23)CCN(C(=O)c2cnccn2)C4)cc1NC(=O)c1ccco1 | 43% | 89% | 96% | 98% | 90% | – | – | –
21 | CN(C)c1ccc(Nc2ncnc3sc4c(c23)CCNC4)cc1NC(=O)c1cccs1 | 38% | 93% | 106% | 101% | 95% | 780 nM | 56.9% | 75.9%
22 | CCC(=O)Nc1cc(Nc2ncnc3sc4c(c23)CCN(Cc2ccccc2)C4)ccc1N(C)C | 48% | 91% | 94% | 106% | 85% | – | – | –
23 | CN1CCc2c(sc3ncnc(Nc4ccc(N(C)C)c(NC(=O)c5cccc6ccccc56)c4)c23)C1 | 77% | 98% | 96% | 101% | 87% | – | – | –
24 | Cc1ccc(C(=O)Nc2cc(Nc3ncnc4sc5c(c34)CCN(C)C5)ccc2N(C)C)cc1 | 71% | 108% | 92% | 97% | 83% | – | – | –
25 | CN(C)c1ccc(Nc2ncnc3sc4c(c23)CCN(C(=O)c2ncccn2)C4)cc1NC(=O)c1cccs1 | 49% | 92% | 112% | 104% | 86% | – | – | –
26 | CN(C)c1ccc(Nc2ncnc3sc4c(c23)CCN(C(=O)c2cccnc2)C4)cc1NC(=O)c1cccs1 | 45% | 94% | 93% | 81% | 69% | – | – | –
27 | CN1CCc2c(sc3ncnc(Nc4ccc(N(C)C)c(NC(=O)c5ccccn5)c4)c23)C1 | 55% | 100% | 103% | 94% | 89% | – | – | –
28 | CCC(=O)Nc1cc(Nc2ncnc3sc4c(c23)CCN(c2ncccn2)C4)ccc1N(C)C | 59% | 102% | 99% | 106% | 80% | – | – | –
29 | CN(C)c1ccc(Nc2ncnc3sc4c(c23)CCNC4)cc1NC(=O)c1cccc2ccccc12 | 71% | 110% | 90% | 105% | 88% | – | – | –
30 | CN1CCc2c(sc3ncnc(Nc4ccc(N(C)C)c(NC(=O)c5ccncc5)c4)c23)C1 | 46% | 105% | 97% | 105% | 84% | – | – | –
